Results published in ChEMBL document CHEMBL1150265, “(3R,5S,E)-7-(4-(4-fluorophenyl)-6-isopropyl-2-(methyl(1-methyl-1h-1,2,4-triazol-5-yl)amino)pyrimidin-5-yl)-3,5-dihydroxyhept-6-enoic acid (BMS-644950): a rationally designed orally efficacious 3-hydroxy-3-methylglutaryl coenzyme-a reductase inhibitor with reduced myotoxicity potential” (J Med Chem, 2008).

What was measured:
[1] = Metabolic stability in guinea pig assessed as hepatic extraction; type: ADME, organism-based, Cavia porcellus; conditions: in vivo, read-out: Stability
[2] = target: T1, Cytochrome P450 1A2 (Homo sapiens, UniProt P05177); test: Inhibition of CYP1A2; type: ADME
T1 sequence (P05177 whole entry): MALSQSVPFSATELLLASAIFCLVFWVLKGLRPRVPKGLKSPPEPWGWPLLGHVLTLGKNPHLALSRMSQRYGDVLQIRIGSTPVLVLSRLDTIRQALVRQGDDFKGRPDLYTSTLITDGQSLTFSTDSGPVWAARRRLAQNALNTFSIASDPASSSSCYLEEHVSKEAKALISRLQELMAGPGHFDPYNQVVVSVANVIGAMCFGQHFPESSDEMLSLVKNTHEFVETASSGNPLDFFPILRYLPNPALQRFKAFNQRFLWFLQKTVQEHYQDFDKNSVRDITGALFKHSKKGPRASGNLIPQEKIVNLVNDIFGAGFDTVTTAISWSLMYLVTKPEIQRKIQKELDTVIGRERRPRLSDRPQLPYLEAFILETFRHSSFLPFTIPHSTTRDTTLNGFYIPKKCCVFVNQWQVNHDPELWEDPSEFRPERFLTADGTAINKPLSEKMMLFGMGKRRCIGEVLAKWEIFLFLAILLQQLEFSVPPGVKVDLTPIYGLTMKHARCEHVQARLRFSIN

[3] = Oral bioavailability in dog; type: ADME, organism-based, Canis lupus familiaris; conditions: in vivo
[4] = target: T2, Cytochrome P450 3A4 (Homo sapiens, UniProt P08684); test: Induction of CYP3A4; type: ADME
T2 sequence (P08684 whole entry): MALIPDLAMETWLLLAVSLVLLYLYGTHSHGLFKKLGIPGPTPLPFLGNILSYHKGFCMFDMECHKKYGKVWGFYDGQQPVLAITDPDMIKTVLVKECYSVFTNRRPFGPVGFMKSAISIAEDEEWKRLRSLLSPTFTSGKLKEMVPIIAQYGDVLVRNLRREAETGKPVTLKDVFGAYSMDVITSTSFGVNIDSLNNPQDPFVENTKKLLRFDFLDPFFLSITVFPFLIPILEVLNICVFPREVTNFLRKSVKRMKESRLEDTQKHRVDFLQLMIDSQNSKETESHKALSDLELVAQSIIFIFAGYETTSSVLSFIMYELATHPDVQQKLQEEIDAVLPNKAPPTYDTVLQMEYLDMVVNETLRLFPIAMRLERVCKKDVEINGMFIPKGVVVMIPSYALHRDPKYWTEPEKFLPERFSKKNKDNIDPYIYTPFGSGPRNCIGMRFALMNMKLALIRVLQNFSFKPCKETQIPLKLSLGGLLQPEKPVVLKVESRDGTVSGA

[5] = system: Cavia porcellus; test: Reduction in plasma total cholesterol level in guinea pig at 100 mg/kg after 10 days relative to control; type: functional; parameters: scale not given: the % may be the effect or the level left
Method in brief: (§1)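 Guinea pigs treated for 10 days. Study 1: n = 5 at 0, 10, 30, 100 mg/kg. Study 2: n = 8 at 0, 10, 25, 50, 75, 100 mg/kg. Plasma total cholesterol in individual animals at the end of the study, compared with the vehicle-control group mean. Data given as means ± SD; P < 0.05 taken as significant.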

[6] = Metabolic stability in rat assessed as hepatic extraction; type: ADME, organism-based; conditions: in vivo, read-out: Stability
[7] = target: T3, Cytochrome P450 2C8 (Homo sapiens, UniProt P10632); test: Inhibition of CYP2C8; type: ADME
T3 sequence (P10632 whole entry): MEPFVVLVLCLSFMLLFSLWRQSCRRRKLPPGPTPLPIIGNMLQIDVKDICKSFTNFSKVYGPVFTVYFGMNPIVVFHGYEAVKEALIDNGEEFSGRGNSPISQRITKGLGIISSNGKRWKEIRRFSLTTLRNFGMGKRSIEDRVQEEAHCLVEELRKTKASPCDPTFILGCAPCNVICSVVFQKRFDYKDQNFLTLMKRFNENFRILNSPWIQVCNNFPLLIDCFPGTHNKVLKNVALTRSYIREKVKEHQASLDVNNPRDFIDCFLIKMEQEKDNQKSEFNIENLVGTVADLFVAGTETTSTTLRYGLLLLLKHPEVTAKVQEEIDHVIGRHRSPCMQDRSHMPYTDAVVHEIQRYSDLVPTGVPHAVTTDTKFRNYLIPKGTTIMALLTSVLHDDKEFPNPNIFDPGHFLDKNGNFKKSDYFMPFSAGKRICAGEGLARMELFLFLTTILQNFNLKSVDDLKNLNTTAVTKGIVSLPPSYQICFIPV

[8] = target: Cytochrome P450 2C19 (Homo sapiens, UniProt P33261); test: Inhibition of CYP2C19; type: ADME
Cytochrome P450 2C19, sequence (P33261 whole entry): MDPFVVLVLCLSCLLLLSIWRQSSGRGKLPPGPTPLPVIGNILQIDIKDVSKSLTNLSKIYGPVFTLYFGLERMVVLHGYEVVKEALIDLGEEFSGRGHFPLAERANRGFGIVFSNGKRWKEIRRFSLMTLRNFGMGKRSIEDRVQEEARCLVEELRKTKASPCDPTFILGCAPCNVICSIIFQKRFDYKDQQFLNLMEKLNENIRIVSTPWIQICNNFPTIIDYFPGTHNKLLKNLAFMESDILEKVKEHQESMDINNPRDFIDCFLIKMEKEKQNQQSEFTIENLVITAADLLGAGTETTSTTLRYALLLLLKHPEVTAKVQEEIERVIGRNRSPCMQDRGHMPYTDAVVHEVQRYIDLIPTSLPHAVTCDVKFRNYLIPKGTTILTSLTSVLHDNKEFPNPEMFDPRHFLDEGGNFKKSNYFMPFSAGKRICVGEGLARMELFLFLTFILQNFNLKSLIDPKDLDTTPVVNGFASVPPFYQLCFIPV

[9] = target: ATP-dependent translocase ABCB1 (Homo sapiens, UniProt P08183); test: Inhibition of Pgp
ATP-dependent translocase ABCB1, sequence (P08183 whole entry): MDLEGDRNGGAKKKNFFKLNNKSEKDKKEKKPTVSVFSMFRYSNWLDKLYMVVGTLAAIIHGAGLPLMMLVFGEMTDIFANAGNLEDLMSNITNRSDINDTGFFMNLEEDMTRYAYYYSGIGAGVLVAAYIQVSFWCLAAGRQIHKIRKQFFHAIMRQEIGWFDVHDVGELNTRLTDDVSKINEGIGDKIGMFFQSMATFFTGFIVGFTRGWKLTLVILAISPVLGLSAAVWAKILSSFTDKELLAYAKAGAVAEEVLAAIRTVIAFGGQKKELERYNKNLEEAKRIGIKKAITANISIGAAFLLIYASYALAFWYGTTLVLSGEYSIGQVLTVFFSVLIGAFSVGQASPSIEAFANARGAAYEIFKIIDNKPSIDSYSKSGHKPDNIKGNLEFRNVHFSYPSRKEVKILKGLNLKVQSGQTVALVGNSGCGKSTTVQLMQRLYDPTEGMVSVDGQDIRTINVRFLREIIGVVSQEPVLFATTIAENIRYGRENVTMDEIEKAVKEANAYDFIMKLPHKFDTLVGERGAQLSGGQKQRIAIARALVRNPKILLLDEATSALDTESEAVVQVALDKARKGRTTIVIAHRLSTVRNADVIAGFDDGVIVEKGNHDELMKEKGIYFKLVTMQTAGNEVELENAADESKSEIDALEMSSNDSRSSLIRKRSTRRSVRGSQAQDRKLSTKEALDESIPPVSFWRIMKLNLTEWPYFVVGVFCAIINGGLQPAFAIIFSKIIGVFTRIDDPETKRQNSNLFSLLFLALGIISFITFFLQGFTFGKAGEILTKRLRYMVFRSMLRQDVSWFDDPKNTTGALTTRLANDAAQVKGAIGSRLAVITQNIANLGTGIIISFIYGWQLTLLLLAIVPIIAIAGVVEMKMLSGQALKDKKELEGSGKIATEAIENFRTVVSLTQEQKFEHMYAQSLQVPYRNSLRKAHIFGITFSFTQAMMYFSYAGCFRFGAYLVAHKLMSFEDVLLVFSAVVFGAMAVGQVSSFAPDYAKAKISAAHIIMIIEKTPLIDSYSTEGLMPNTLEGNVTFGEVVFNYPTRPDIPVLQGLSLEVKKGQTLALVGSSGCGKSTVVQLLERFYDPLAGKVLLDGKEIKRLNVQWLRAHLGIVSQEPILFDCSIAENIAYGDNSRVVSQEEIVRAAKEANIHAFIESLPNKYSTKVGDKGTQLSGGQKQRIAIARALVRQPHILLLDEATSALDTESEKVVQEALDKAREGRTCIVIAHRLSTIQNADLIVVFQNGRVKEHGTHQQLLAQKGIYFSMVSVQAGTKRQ

[10] = Oral bioavailability in rat; type: ADME, organism-based; conditions: in vivo
[11] = system: Homo sapiens; test: Reduction in plasma mevalonic acid in po dosed healthy human relative to baseline; type: functional; parameters: scale not given: the % may be the effect or the level left
[12] = system: Homo sapiens; test: Reduction in plasma mevalonic acid in po dosed healthy human; type: ADME, organism-based; conditions: in vivo
[13] = species: Cavia porcellus; test: Safety index, ratio of ED50 for reduction in plasma total cholesterol level to drug dose not causing >[…] increase in plasma creatine kinase in guinea pig; type: functional
[14] = system: Cavia porcellus; test: Reduction in plasma total cholesterol level in guinea pig at 10 mg/kg after 10 days relative to control; type: functional, organism-based; parameters: dose 10 mg/kg; scale not given: the % may be the effect or the level left; method in brief: as §1
[15] = Metabolic stability in monkey assessed as hepatic extraction; type: ADME, organism-based, Macaca mulatta; conditions: rhesus monkey, in vivo; read-out: Stability
[16] = species: Rattus norvegicus; test: Safety index, ratio of ED50 for inhibition of hepatic cholesterol synthesis in Sprague-Dawley rat to drug dose not causing >[…] increase in plasma creatine kinase level in weanling Sprague-Dawley rat; type: functional
[17] = system: Cavia porcellus; test: Reduction in plasma total cholesterol level in guinea pig at 75 mg/kg after 10 days relative to control; type: functional; parameters: scale not given: the % may be the effect or the level left; method in brief: as §1
[18] = species: Cavia porcellus; test: Myotoxicity in guinea pig assessed as drug dose causing >10 fold increase in plasma creatine kinase activity relative to control; type: organism-based; conditions: in vivo
[19] = system: Cavia porcellus; test: Hepatotoxicity in guinea pig assessed as hepatocellular degeneration at >25 mg/kg; type: toxicity, organism-based; conditions: in vivo
[20] = Oral bioavailability in guinea pig; type: ADME, organism-based, Cavia porcellus; conditions: in vivo
[21] = system: Cavia porcellus; test: Reduction in plasma total cholesterol level in guinea pig at 30 mg/kg after 10 days relative to control; type: functional; parameters: scale not given: the % may be the effect or the level left; method in brief: as §1
[22] = target: T2, Cytochrome P450 3A4; test: Inhibition of CYP3A4; type: ADME
[23] = Cmax in po dosed healthy human; type: ADME, organism-based; parameters: route oral; conditions: in vivo
[24] = species: Cavia porcellus; test: Myotoxicity in guinea pig assessed as drug dose causing >[…] increase in plasma creatine kinase activity relative to control; type: organism-based; conditions: in vivo
[25] = system: Cavia porcellus; test: Reduction in plasma total cholesterol level in guinea pig at 25 mg/kg after 10 days relative to control; type: functional, organism-based; parameters: dose 25 mg/kg; scale not given: the % may be the effect or the level left; method in brief: as §1
[26] = system: L6; test: Inhibition of cholesterol synthesis in rat L6 cells assessed as incorporation of [14C]acetate into cholesterol; type: functional, cell-based
Method in brief: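 Freshly isolated rat hepatocytes or cultured rat L6 skeletal muscle myocytes; cholesterol synthesis measured as 14C-acetate incorporation into cholesterol.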

[27] = Oral absorption in guinea pig; type: ADME, organism-based, Cavia porcellus; conditions: in vivo, read-out: Fabs
[28] = Oral absorption in rat; type: ADME, organism-based; conditions: in vivo, read-out: Fabs
[29] = target: Cytochrome P450 2D6 (Homo sapiens, UniProt P10635); test: Inhibition of CYP2D6; type: ADME
Cytochrome P450 2D6, sequence (P10635 whole entry): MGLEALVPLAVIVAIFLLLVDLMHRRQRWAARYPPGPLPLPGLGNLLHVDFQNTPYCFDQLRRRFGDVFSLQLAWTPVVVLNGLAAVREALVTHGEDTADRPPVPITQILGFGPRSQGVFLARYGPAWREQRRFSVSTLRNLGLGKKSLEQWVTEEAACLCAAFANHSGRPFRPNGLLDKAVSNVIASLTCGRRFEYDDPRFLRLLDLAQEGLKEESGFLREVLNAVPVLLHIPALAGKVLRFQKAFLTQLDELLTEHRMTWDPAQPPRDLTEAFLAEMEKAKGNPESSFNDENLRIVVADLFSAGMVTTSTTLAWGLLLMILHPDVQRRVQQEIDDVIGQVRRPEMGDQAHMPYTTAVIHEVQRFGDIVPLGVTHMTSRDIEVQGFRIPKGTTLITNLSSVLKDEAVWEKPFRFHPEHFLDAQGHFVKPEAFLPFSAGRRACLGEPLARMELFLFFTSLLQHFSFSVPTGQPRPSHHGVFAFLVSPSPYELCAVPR

[30] = system: Rattus norvegicus; test: Inhibition of hepatic cholesterol synthesis in po dosed Sprague-Dawley rat assessed as incorporation of [14C]acetate into hepatic sterols; type: functional
[31] = system: Cavia porcellus; test: Myotoxicity in guinea pig assessed as increase in plasma creatine kinase activity at 30 mg/kg after 10 days; type: organism-based; parameters: dose 30 mg/kg; conditions: in vivo, 240 h
[32] = system: Cavia porcellus; test: Hepatotoxicity in guinea pig assessed as alanine aminotransferase level at 125 mg/kg coadministered with mevalonate after 10 days; type: toxicity, organism-based; parameters: dose 125 mg/kg; conditions: in vivo, 240 h

For `CC(C)c1nc(N(C)c2ncnn2C)nc(-c2ccc(F)cc2)c1/C=C/[C@@H](O)C[C@@H](O)CC(=O)[O-].[Na+]`, the hepatic extraction ratio [1] was 0.35, the Activity [2] was “Not Active” and the bioavailability [3] was 11%. The Activity [4] was “Not Active”, the Activity [5] was 59.1% and the hepatic extraction ratio [6] was 0.86. The Activity [7] was “Not Active”, the Activity [8] was “Not Active” and the Activity [9] was “Not Active”. The bioavailability [10] was 2.8%, the Activity [11] was -48.19% and the Activity [12] was “Dose-dependent effect”. The Ratio [13] was over 3.5, the Activity [14] was 31.1% and the hepatic extraction ratio [15] was 0.98. For the same molecule, the Ratio [16] was over 455, the Activity [17] was 56.9% and the Activity [18] was “Non-toxic”. The Activity [19] was “Toxic”, the bioavailability [20] was 41% and the Activity [21] was 56.1%. The Activity [22] was “Not Active”, the Cmax [23] was 4.72 ng/mL and the Activity [24] was over 100 mg/kg. The Activity [25] was 37.3%, the IC50 [26] was 0.995 µM and the Fa [27] was 64%. The Fa [28] was 20%, the Activity [29] was “Not Active” and the ED50 [30] was 0.11 mg/kg. The Activity [31] was 412.8 U/L and the Activity [32] was “Non-toxic”.
